Experimental data published in ChEMBL document CHEMBL1817572, “New, potent, selective, and short-acting peptidic V1a receptor agonists” (J Med Chem, 2011).
Numbered stars: 1 amine (or outer) side, 2 acyl side, 3 side chain; on linkers, the order of the positions; unused ones are H or OH. Bridge positions count the residues as written; N and C are the ends. Square brackets hold non-standard residues; d marks the D form. Peptide text beside a SMILES is read from it. * marks the point of attachment. Orn(Me) = CN(CCC[C@H](N[*:1])C(=O)[*:2])[*:3]; X5 = CC(C)CCNCCC[C@H](N[*:1])C(=O)[*:2]; X4 = CONC(=O)CC[C@H](N[*:1])C(=O)[*:2]; Ala(cPent) = N[C@@H](CC1CCCC1)C(=O)O; Bta = N[C@@H](Cc1csc2ccccc12)C(=O)O; Orn(iPr) = CC(C)NCCC[C@H](N)C(=O)O; 3Pal = N[C@@H](Cc1cccnc1)C(=O)O; 2Thi = N[C@@H](Cc1cccs1)C(=O)O; Cha = N[C@@H](CC1CCCCC1)C(=O)O; Orn = NCCC[C@H](N)C(=O)O; Dab = NCC[C@H](N)C(=O)O; Ac4c = NC1(C(=O)O)CCC1; X3 = OCCOCCN*; NHOH = ON*

Experiments:
Vasopressin V1b receptor = biological target: T1, Vasopressin V1b receptor (Homo sapiens, UniProt P47901); experiment: Agonist activity at recombinant human vasopressin V1b receptor expressed in Flp-In-293 cells by luciferase reporter gene assay; type: functional, cell-based
T1 sequence (P47901 whole entry): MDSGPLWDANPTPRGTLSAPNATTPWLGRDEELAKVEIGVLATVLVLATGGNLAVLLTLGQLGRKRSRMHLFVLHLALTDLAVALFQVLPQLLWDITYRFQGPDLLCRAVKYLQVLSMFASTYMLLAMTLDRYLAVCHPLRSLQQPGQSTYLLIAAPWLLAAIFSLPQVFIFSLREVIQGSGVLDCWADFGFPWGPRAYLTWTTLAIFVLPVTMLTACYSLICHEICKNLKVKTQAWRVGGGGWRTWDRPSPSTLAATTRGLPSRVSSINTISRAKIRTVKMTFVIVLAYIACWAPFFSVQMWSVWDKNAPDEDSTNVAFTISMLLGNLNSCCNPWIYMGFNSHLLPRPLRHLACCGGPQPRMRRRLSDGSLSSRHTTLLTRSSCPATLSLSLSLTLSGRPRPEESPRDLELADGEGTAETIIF
How it was run: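 Reporter gene assays in HEK293 cells transiently cotransfected with V1a (human or rat) or human V2 receptor vector plus NFAT-luciferase (V1a) or CRE-luciferase (V2) reporter; V1b in Flp-In-293 stably expressing receptor, OT in CHO-K1 stably expressing receptor, both transiently transfected with NFAT-luciferase. Two days post-transfection, peptides added for 5 h at 37 °C, lysis with luciferin, luminescence read.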

Oxytocin receptor = biological target: T2, Oxytocin receptor (Homo sapiens, UniProt P30559); experiment: Agonist activity at human OT receptor expressed in CHO-K1 cells by luciferase reporter gene assay; type: functional, cell-based
T2 sequence (P30559 whole entry): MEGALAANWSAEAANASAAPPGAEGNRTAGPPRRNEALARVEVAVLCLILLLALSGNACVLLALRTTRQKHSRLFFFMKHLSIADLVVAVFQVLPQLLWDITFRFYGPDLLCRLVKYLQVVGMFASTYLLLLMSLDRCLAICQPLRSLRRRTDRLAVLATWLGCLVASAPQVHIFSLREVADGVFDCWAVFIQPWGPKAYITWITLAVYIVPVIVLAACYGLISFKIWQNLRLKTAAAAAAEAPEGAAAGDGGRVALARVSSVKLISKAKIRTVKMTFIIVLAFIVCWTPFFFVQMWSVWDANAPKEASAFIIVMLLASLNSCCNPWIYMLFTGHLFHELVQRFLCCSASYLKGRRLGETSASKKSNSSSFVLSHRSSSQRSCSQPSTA

[1] = biological target: Vasopressin V1a/V2 (Homo sapiens) (UniProt P30518+P37288); experiment: Selectivity ratio of EC50 for human vasopressin V2 receptor to EC50 for human vasopressin V1a receptor
Vasopressin V2 receptor = Vasopressin V2 receptor (Homo sapiens, UniProt P30518); experiment: Agonist activity at recombinant human vasopressin V2 receptor expressed in HEK293 cells by luciferase reporter gene assay; type: functional, cell-based
Homo sapiens [2] = species on record: Homo sapiens; experiment: Selectivity ratio of EC50 for human oxytocin receptor to EC50 for human vasopressin V1a receptor
Vasopressin V1a receptor = Vasopressin V1a receptor (Homo sapiens, UniProt P37288); experiment: Agonist activity at recombinant human vasopressin V1a receptor expressed in HEK293 cells by luciferase reporter gene assay; type: functional, cell-based
Homo sapiens [3] = species on record: Homo sapiens; experiment: Selectivity ratio of EC50 for human vasopressin V1b receptor to EC50 for human vasopressin V1a receptor

Sequence of Vasopressin V2 receptor (P30518 whole entry): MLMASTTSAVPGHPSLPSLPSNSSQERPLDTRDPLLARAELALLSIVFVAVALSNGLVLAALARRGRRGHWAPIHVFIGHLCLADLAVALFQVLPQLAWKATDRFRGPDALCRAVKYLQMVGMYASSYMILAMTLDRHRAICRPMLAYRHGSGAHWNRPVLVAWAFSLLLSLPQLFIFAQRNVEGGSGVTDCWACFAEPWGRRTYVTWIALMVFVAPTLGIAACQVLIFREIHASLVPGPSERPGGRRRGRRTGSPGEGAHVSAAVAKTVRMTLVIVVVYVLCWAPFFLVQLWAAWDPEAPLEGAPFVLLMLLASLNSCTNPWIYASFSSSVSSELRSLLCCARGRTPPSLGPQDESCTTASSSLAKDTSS
Sequence of Vasopressin V1a/V2 (Homo sapiens) (P30518 whole entry, looked up): as the sequence (P30518 whole entry) above
Sequence of Vasopressin V1a/V2 (Homo sapiens) (P37288 whole entry, looked up): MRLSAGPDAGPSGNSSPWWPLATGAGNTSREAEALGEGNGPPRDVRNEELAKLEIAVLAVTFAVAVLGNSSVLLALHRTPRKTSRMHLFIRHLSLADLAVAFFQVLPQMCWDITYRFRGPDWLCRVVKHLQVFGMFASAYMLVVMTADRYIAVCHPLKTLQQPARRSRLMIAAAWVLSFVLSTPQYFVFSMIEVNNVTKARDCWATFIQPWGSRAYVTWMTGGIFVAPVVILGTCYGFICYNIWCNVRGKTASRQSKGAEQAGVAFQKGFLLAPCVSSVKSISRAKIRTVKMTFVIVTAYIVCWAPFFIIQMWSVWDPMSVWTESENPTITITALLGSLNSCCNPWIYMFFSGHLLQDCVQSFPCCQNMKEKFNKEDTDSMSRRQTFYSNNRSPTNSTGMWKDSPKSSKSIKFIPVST
Sequence of Vasopressin V1a receptor (P37288 whole entry): as the sequence (P37288 whole entry, looked up) above

Structure (SMILES)	EC50 (Vasopressin V1b receptor; read-out: EC50) [nM]	EC50 (Oxytocin receptor; cho-k1, read-out: EC50) [nM]	EC50 (Oxytocin receptor; read-out: pEC50 (converted)) [nM]	Ratio EC50 [1]	EC50 (Vasopressin V2 receptor; hek293, read-out: EC50) [nM]	EC50 (Vasopressin V2 receptor; read-out: pEC50 (converted)) [nM]	Ratio EC50 (Homo sapiens [2])	EC50 (Vasopressin V1a receptor; read-out: EC50) [nM]	Ratio EC50 (Homo sapiens [3])	EC50 (Oxytocin receptor; read-out: EC50) [nM]	EC50 (Vasopressin V2 receptor; read-out: EC50) [nM]	EC50 (Vasopressin V1a receptor; hek293, read-out: EC50) [nM]	EC50 (Vasopressin V1a receptor; read-out: pEC50 (converted)) [nM]	EC50 (Vasopressin V1b receptor; flp-in-293, read-out: EC50) [nM]	EC50 (Vasopressin V1b receptor; read-out: pEC50 (converted)) [nM]
CC[C@H](C)[C@@H]1NC(=O)C2(CCC2)NC(=O)[C@@H](N)CSSC[C@@H](C(=O)N2CCC[C@H]2C(=O)N[C@@H](CCCN)C(=O)NCC(N)=O)NC(=O)[C@H](CC(N)=O)NC(=O)[C@H](CC(N)=O)NC1=O (H-C[Ac4c]INNCP[Orn]G-NH2; disulfide 1-6)	110	> 10000	> 10000	> 1200	> 10000	> 10000	> 1200	7.9	13	–	–	–	–	–	–
CC[C@H](C)[C@@H]1NC(=O)[C@H](Cc2cccs2)NC(=O)[C@@H](N)CSSC[C@@H](C(=O)N2CCC[C@H]2C(=O)N[C@@H](CCCNC(C)C)C(=O)NCC(N)=O)NC(=O)[C@H](CC(N)=O)NC(=O)[C@H](CC(N)=O)NC1=O (H-C[2Thi]INNCP[Orn(iPr)]G-NH2; disulfide 1-6)	260	–	–	> 710	> 10000	> 10000	61	14	18	860	–	–	–	–	–
CC[C@H](C)[C@@H]1NC(=O)C2(CCC2)NC(=O)[C@@H](N)CSSC[C@@H](C(=O)N2CCC[C@H]2C(=O)N[C@@H](CCN)C(=O)NCC(N)=O)NC(=O)[C@H](CC(N)=O)NC(=O)[C@H](CC(N)=O)NC1=O (H-C[Ac4c]INNCP[Dab]G-NH2; disulfide 1-6)	120	> 10000	> 10000	> 830	> 10000	> 10000	> 830	12	10	–	–	–	–	–	–
CC[C@H](C)[C@@H]1NC(=O)[C@H](Cc2ccccc2)NC(=O)[C@@H](N)CSSC[C@@H](C(=O)N2CCC[C@H]2C(=O)N[C@@H](CCCN)C(=O)NCC(N)=O)NC(=O)[C@H](CC(N)=O)NC(=O)[C@H](CC(=O)NCCOCCO)NC1=O (H-CFID(X3)NCP[Orn]G-NH2; disulfide 1-6)	41	> 10000	> 10000	> 2000	> 10000	> 10000	> 2000	4.8	8.5	–	–	–	–	–	–
CC[C@H](C)[C@@H]1NC(=O)[C@H](Cc2ccccc2)NC(=O)[C@@H](N)CSSC[C@@H](C(=O)N2CCC[C@H]2C(=O)N[C@@H](CCCN)C(=O)NCC(N)=O)NC(=O)[C@H](CC(N)=O)NC(=O)[C@H](CC(=O)NC)NC1=O (H-CFID(NHMe)NCP[Orn]G-NH2; disulfide 1-6)	39	> 10000	> 10000	> 2700	> 10000	> 10000	> 2700	3.6	10	–	–	–	–	–	–
CC[C@H](C)[C@@H]1NC(=O)[C@H](Cc2ccccc2)NC(=O)[C@@H](N)CSSC[C@@H](C(=O)N2CCC[C@H]2C(=O)N[C@@H](CCCNCCC(C)C)C(=O)NCC(N)=O)NC(=O)[C@H](CC(N)=O)NC(=O)[C@H](CCC(N)=O)NC1=O (H-CFIQNCP[X5]G-NH2; disulfide 1-6)	100	–	–	230	–	–	53	0.82	120	44	190	–	–	–	–
CC[C@H](C)[C@@H]1NC(=O)[C@H](Cc2ccccc2)NC(=O)[C@@H](N)CSSC[C@@H](C(=O)N2CCC[C@H]2C(=O)N[C@@H](CCCN)C(=O)NCC(N)=O)NC(=O)[C@H](CC(N)=O)NC(=O)[C@H](CCC(=O)NOC)NC1=O (H-CFI[X4]NCP[Orn]G-NH2; disulfide 1-6)	28	> 10000	> 10000	1500	–	–	> 9000	1.1	25	–	1700	–	–	–	–
CC[C@H](C)[C@@H]1NC(=O)[C@H](Cc2cccnc2)NC(=O)[C@@H](N)CSSC[C@@H](C(=O)N2CCC[C@H]2C(=O)N[C@@H](CCN)C(=O)NCC(N)=O)NC(=O)[C@H](CC(N)=O)NC(=O)[C@H](CCC(N)=O)NC1=O (H-C[3Pal]IQNCP[Dab]G-NH2; disulfide 1-6)	200	> 10000	> 10000	> 330	> 10000	> 10000	> 330	30	6.6	–	–	–	–	–	–
CC[C@H](C)[C@@H]1NC(=O)[C@H](Cc2ccccc2)NC(=O)[C@@H](N)CSSC[C@@H](C(=O)N2CCC[C@H]2C(=O)N[C@@H](CCCNC)C(=O)NCC(N)=O)NC(=O)[C@H](CC(N)=O)NC(=O)[C@H](CC(N)=O)NC1=O (H-CFINNCP[Orn(Me)]G-NH2; disulfide 1-6)	65	> 10000	> 10000	> 4100	> 10000	> 10000	> 4100	2.4	27	–	–	–	–	–	–
CC[C@H](C)[C@@H]1NC(=O)[C@H](Cc2ccccc2)NC(=O)[C@@H](N)CSSC[C@@H](C(=O)N2CCC[C@H]2C(=O)N[C@@H](CCCN)C(=O)NCC(N)=O)NC(=O)[C@H](CC(N)=O)NC(=O)[C@H](CCC(=O)NO)NC1=O (H-CFIE(NHOH)NCP[Orn]G-NH2; disulfide 1-6)	70	> 10000	> 10000	14	–	–	> 830	12	5.8	–	170	–	–	–	–
CC[C@H](C)[C@@H]1NC(=O)[C@H](CC2CCCC2)NC(=O)[C@@H](N)CSSC[C@@H](C(=O)N2CCC[C@H]2C(=O)N[C@@H](CCCN)C(=O)NCC(N)=O)NC(=O)[C@H](CC(N)=O)NC(=O)[C@H](CC(N)=O)NC1=O (H-C[Ala(cPent)]INNCP[Orn]G-NH2; disulfide 1-6)	120	> 10000	> 10000	> 1200	> 10000	> 10000	> 1200	7.7	15	–	–	–	–	–	–
CC[C@H](C)[C@@H]1NC(=O)[C@H](CC2CCCCC2)NC(=O)[C@@H](N)CSSC[C@@H](C(=O)N2CCC[C@H]2C(=O)N[C@@H](CCN)C(=O)NCC(N)=O)NC(=O)[C@H](CC(N)=O)NC(=O)[C@H](CC(N)=O)NC1=O (H-C[Cha]INNCP[Dab]G-NH2; disulfide 1-6)	18	> 10000	> 10000	> 6200	> 10000	> 10000	> 6200	1.6	11	–	–	–	–	–	–
CC[C@H](C)[C@@H]1NC(=O)[C@H](Cc2csc3ccccc23)NC(=O)[C@@H](N)CSSC[C@@H](C(=O)N2CCC[C@H]2C(=O)N[C@@H](CCN)C(=O)NCC(N)=O)NC(=O)[C@H](CC(N)=O)NC(=O)[C@H](CCC(N)=O)NC1=O (H-C[Bta]IQNCP[Dab]G-NH2; disulfide 1-6)	360	> 10000	> 10000	–	> 10000	> 10000	–	–	–	–	–	> 1000	> 1000	–	–
CC[C@H](C)[C@@H]1NC(=O)[C@H](C)NC(=O)[C@@H](N)CSSC[C@@H](C(=O)N2CCC[C@H]2C(=O)N[C@@H](CCN)C(=O)NCC(N)=O)NC(=O)[C@H](CC(N)=O)NC(=O)[C@H](CCC(N)=O)NC1=O (H-CAIQNCP[Dab]G-NH2; disulfide 1-6)	–	> 10000	> 10000	–	> 10000	> 10000	–	–	–	–	–	> 1000	> 1000	> 10000	> 10000
CC[C@H](C)[C@@H]1NC(=O)[C@H](Cc2ccc(O)cc2)NC(=O)[C@@H](N)CSSC[C@@H](C(=O)N2CCC[C@H]2C(=O)N[C@@H](CCCN)C(=O)NCC(N)=O)NC(=O)[C@H](CC(N)=O)NC(=O)[C@H](CCC(N)=O)NC1=O	56	–	–	–	–	–	–	0.23	–	3.3	–	–	–	–	–
